PP5 inh = inhibitors of human protein phosphatase 5 (PP5); AID 1987; purified PP5c, OMFP substrate fluorescence; inhibition, % at 6.7 µM; 0.18% of 320,000 active; P53041;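 active = inhibition above the campaign's mean inhibition across all tested compounds plus 3 SD, cut at about 9.5% in these data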
NS3 helicase inh = HCV NS3 helicase inhibition; NS3 helicase DNA unwinding, Cy5 molecular beacon fluorescence; inhibition, % at 10.9 µM; 0.56% of 290,000 active; AID 1800;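 active = inhibition above the mean of all tested compounds plus 3 SD, set per campaign, cut at about 35% in these data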
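Test system: hepatitis C virus NS3 helicase domain fragment enzyme. Also added: annealed dual-labelled DNA beacon duplex, ATP-started. Timing: 60 min unwinding reaction at 25 °C after ATP addition. Technique: Cy5 fluorescence. Measure: % inhibition of unwinding.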
FID counter = counter-screen for HCV NS3 helicase inhibitors: DNA intercalator displacement. 0.17% of 290,000 active. DNA fluorescent intercalator displacement, fluorescence. inhibition, % at 7.9 µM. AID 1845; in the data active = inhibition above about 37%;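 note: higher means more ethidium bromide displaced from hairpin DNA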
PP1 counter = PP1-alpha (human) inhibition in PP5 counter-screen; purified PP1alpha, OMFP fluorescence; inhibition, % at 6.7 µM; 0.9% of 320,000 active;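 active = inhibition above the mean inhibition of all tested compounds plus 3 SD, computed separately for each screening campaign, cut at about 15% in these data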
Target sequence (P62136 whole entry, looked up): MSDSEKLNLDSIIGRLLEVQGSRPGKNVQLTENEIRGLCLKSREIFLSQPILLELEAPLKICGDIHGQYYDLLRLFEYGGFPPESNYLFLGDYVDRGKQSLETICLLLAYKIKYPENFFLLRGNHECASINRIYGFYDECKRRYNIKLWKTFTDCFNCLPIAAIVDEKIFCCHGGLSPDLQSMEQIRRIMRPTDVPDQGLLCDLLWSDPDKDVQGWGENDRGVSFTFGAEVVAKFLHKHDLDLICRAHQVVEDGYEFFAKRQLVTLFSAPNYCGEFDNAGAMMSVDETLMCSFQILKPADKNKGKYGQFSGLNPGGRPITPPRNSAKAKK
HIF act = HIF pathway transcriptional activation; U2OS HRE-luciferase reporter, luminescence; normalized: DMSO 0%, desferrioxamine 100%; activation, % at 7.5 µM (by protocol); 0.32% of 300,000 active;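 active = mean activation of at least 10% of the iron chelator positive control signal, with at least half of replicates also reaching 10%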
PP1 confirm = confirmation of human PP1 phosphatase inhibitors. shares compounds with PP1 counter. purified PP1alpha, OMFP substrate fluorescence. inhibition, % at 6.7 µM. 52% of 1,900 active. AID 2358;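 active = mean PP1 inhibition above a set limit taken from the earlier primary screen, cut at about 15% in these data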
PP5 counter = counter-screen for PP1 inhibitors: human PP5 phosphatase inhibition | shares compounds with PP1 counter | purified PP5c, OMFP fluorescence | inhibition, % at 6.7 µM | 4% of 1,900 active | AID 2360;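 active = mean PP5 inhibition over triplicate wells above about 9.5% taken from the earlier PP1 screen, limit read from the data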
Hits are given with their value; n = inactive; x = no result given. Most compounds without a hit are left out; they make up all but 1.9% or so of the library.

SMILES | PP5 inh | NS3 helicase inh | FID counter | PP1 counter | HIF act | PP1 confirm | PP5 counter
COc1ccc(S(=O)(=O)NCCC(C)C)cc1C | n | n | n | n | n | x | x
COc1cc(OC)c(-c2cc(C(=O)O)ccc2OC)c(OC)c1 | n | n | n | n | n | x | x
O=C(CSc1nnc(SCc2cccc3ccccc23)s1)N/N=C/c1c[nH]c2ccccc12 | n | n | n | n | n | x | x
O=C(NNC(=S)NC(=O)c1ccccc1[N+](=O)[O-])c1ccccc1[N+](=O)[O-] | n | n | n | n | n | x | x
CCC(=O)c1ccc(OCC(=O)Nc2nc(-c3cccnc3)cs2)cc1 | n | x | x | 18 | n | 29 | n
CC(C)C[C@H](NC(=O)c1nc[nH]c1C(=O)NCCCCCNC(=O)OC(C)(C)C)C(=O)OC(C)(C)C | 9.9 | n | n | 16 | n | n | n
CC1CN(C(=O)CCNC(=O)c2ccc(Cl)cc2)CC(C)O1 (stereo not given) | n | n | n | n | n | x | x
Cc1c(CCC(=O)O)c(=O)oc2c(C)c(OCc3cc4c(cc3Cl)OCO4)ccc12 | n | n | n | 20 | n | n | n
Cc1nn(C)cc1CNC(=O)C1C2CCC(O2)C1C(=O)O (stereo not given) | 70 | n | n | 62 | n | 37 | 41
Cc1ccc(C)n1-c1ccc(-c2nnco2)cc1 | n | n | n | 24 | n | n | n
NC(=O)c1ccc(NC(=O)COC(=O)/C=C/c2cn(-c3ccccc3)nc2-c2cccnc2)cc1 | n | n | n | 23 | n | 19 | n
O=C(CSc1ccc2nnc(-c3ccc(Cl)cc3)n2n1)N1CCCc2ccccc21 | n | n | n | 24 | n | n | n
COc1ccc(-n2c(SCCC#N)nnc2-c2cc(Cl)ccc2OC)cc1Cl | n | n | n | n | n | x | x
CCc1ccc(/C=N\NC(=O)c2ccc(Br)o2)s1 | n | n | n | n | n | x | x
CCOC(=O)C1CCCN(CC(=O)c2c[nH]c3ccc(C)cc23)C1 (stereo not given) | n | n | n | n | n | x | x
O=C(Nc1ccccc1Oc1cccnc1)C1CCCN(Cc2ccc(F)cc2)C1 (stereo not given) | n | n | n | 50 | n | n | n
CCOC(=O)c1c(CSc2ccc(CC)cc2)oc2ccc(O)c(CN(C)C)c12 | n | n | n | 18 | n | n | n
O=C1CC(=O)N(Cc2ccco2)C(=O)N1 | n | n | n | 58 | n | n | n
CCN(c1ccccc1)S(=O)(=O)c1ccc(C(=O)Nc2nnc(COC)o2)cc1 | n | n | n | n | n | x | x
O=C(/C=C/c1cn(-c2ccccc2)nc1-c1cccnc1)c1ccco1 | n | n | n | 18 | n | n | n
CC(/C=N/Nc1ccc2nncn2n1)=C\c1ccccc1 | n | n | n | n | n | x | x
Cc1cc2ccccn2c1C(C[N+](=O)[O-])c1ccc(N(C)C)cc1 (stereo not given) | n | n | n | 20 | n | n | 9.8
NNC(=O)c1ccc(COc2ccc3c(c2)CCC3)cc1 | n | n | n | n | n | x | x
Cc1cc(C)n(-c2nc(Nc3ccccc3C)nc(-n3nc(C)cc3C)n2)n1 | n | n | n | 36 | n | 38 | n
COc1cccc(C2C3=C(N=c4s/c(=C\c5ccc(O)cc5)c(=O)n42)c2ccccc2CC3)c1OC (stereo not given) | n | n | n | n | n | x | x
SMILES | PP5 inh | NS3 helicase inh | FID counter | PP1 counter | HIF act | PP1 confirm | PP5 counter
Nc1nc(SCC(=O)N2CCCCC2)[nH]c(=O)c1NC(=O)c1ccccc1F | n | n | n | n | n | x | x
O=C(N/N=C/c1cc([N+](=O)[O-])cc([N+](=O)[O-])c1O)/C(=C\c1cccs1)NC(=O)c1ccccc1 | n | n | n | 21 | n | 30 | n
COc1ccc(-c2cc(C(=O)NCC(c3ccco3)N(C)C)c3ccccc3n2)cc1OC (stereo not given) | n | x | x | n | n | x | x
COc1ccccc1C1C2=C(N=c3s/c(=C/c4cccc(OCC(=O)O)c4)c(=O)n31)c1ccccc1CC2 (stereo not given) | n | n | n | 20 | x | 19 | n
Clc1ccc(C(Cn2ccnc2)OCc2c(Cl)cccc2Cl)c(Cl)c1 (stereo not given) | n | x | x | 26 | x | 18 | n
N#Cc1ccc(CSc2nnc(NC(=O)c3ccc4ncsc4c3)s2)cc1 | n | n | n | 23.9 | n | 48.8 | n
O=C1NN(c2ccc(Cl)c(Cl)c2)C(=O)/C1=C/c1cccc(OC(=O)c2cccs2)c1 | n | n | n | 27 | n | 23 | n
COc1ccc(/C(O)=C2/C(=O)C(=O)N(c3ccccn3)C2c2ccc(OC)c(OC)c2)cc1 (stereo not given) | n | n | n | n | n | x | x
CCc1ccc(-c2nc3ccc(Br)cc3c(C(=O)O)c2C)s1 | x | n | n | x | n | x | x
C/C(CC(=O)Nc1ccc(OCc2ccccc2)cc1)=N\NC(=O)C(=O)Nc1ccc(C)c(Cl)c1 | n | n | n | n | n | x | x
CC(=O)Nc1ccc(S(=O)(=O)Nc2nnc(Cc3ccc(Cl)cc3)s2)cc1 | n | n | n | n | n | x | x
CCN(CC(=O)Nc1c(F)cccc1F)C(=O)c1cc(C)oc1C | n | x | x | n | n | x | x
O=C(Nc1nnc(-c2ccccn2)o1)c1cccc(Cl)c1 | n | n | n | 25 | n | n | n
Cc1cc(-c2csc(NCc3ccccc3)n2)c(C)n1C | x | n | n | x | x | x | x
Cc1ccc(N=Nc2cc(C)ccc2O)c(C)c1 | x | n | n | x | n | x | x
O=C(CSc1nc2[nH]ncc2c(=O)[nH]1)NCc1ccc(F)cc1 | n | n | n | n | n | x | x
O=C(O)c1ccccc1-c1nc2ccccc2c(=O)n1O | n | n | n | 25 | n | 30 | n
Nc1cc2nc3ccccc3oc-2cc1=O | n | n | n | 19 | x | n | n
CC(OC(=O)c1cccnc1Cl)C(=O)NCc1ccccc1 (stereo not given) | n | x | x | n | x | x | x
COc1ccc(OC)c(/C=N/N(CCC#N)C2=NS(=O)(=O)c3ccccc32)c1 | n | n | n | n | n | x | x
Nc1nc(SCC(=O)Nc2ccc([N+](=O)[O-])cc2)[nH]c(=O)c1NC(=O)c1ccc(Br)cc1 | n | n | n | 19 | n | 23 | n
Cc1ccc(F)cc1NC(=O)C1C2CCC(O2)C1C(=O)O (stereo not given) | 63.5 | n | n | 55.2 | n | 20.4 | 25.9
O=C(O)C1C2CCC(O2)C1C(=O)NCc1ccc(Cl)cc1 (stereo not given) | 48 | n | n | 32 | n | 17 | 32
NNC(=O)c1ccc(COc2ccc3ccccc3c2)cc1 | n | n | n | 21 | n | n | n

Assay outcomes from PubChem.
